Assay results pooled from the literature.
Protocols differ between the studies behind these lines.
Cell line: MDA-MB-435
Read-out: cell growth or viability

CCOC(=O)c1[nH]c(Br)c(-c2ccc(Cl)cc2)c1Br
IC50 (SRB): 919 nM

COc1ccccc1/C=C/C(=O)c1ccc(OC)c(S(N)(=O)=O)c1
inhibition (SRB; 10 µM): 73%

COc1cc(-c2ccc(-c3ccc(C(=N)N)nc3)s2)cc(OC)c1OC
GI50 (SRB): 1620 nM

COc1ccc(N(C)c2ncnc3c2CCC3)cc1
IC50 (SRB): 50.4 nM

COc1ccc(C(=O)/C=C/c2ccc(Cl)c(Cl)c2)cc1S(N)(=O)=O
GI50 (SRB; 48 h): 2400 nM

O=C1NCCc2[nH]c(-c3ccncc3)cc21
IC50: > 10000 nM

COc1ccc(C(=O)/C=C/c2cccc(Cl)c2)cc1S(N)(=O)=O
inhibition (SRB; 10 µM): 86%

CCOC(=O)c1[nH]c(Br)c(-c2ccc(OC)c(F)c2)c1Br
IC50 (SRB): 539 nM

COc1ccc(-c2ccc(-c3ccc(C(=N)N)nc3)s2)cc1
GI50 (SRB): 1730 nM

CCOC(=O)c1[nH]c(Br)c(-c2ccc(Br)cc2)c1Br
IC50 (SRB): 312 nM

COc1ccc(C(=O)/C=C/c2ccc3ccccc3c2)cc1S(N)(=O)=O
inhibition (SRB; 10 µM): 98%

CCOC(=O)c1[nH]c(Br)c(-c2ccc(Cl)c(Cl)c2)c1Br
IC50 (SRB): 806 nM

COc1cc(Nc2nccc(-c3cnn4nc(OC)ccc34)n2)cc(C(F)(F)F)c1
IC50 (ATP luminescence): 130 nM
